Key:
Type in all cases: functional
[1] = test system: SF-539; test: Cytotoxicity against human SF539 cells
How it was run: (§1)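 Read-out is growth inhibition of human cancer cell lines. GI50 is taken as the compound concentration giving 50% growth inhibition.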

[2] = test system: HOP-62; test: Cytotoxicity against human HOP62 cells; how it was run: as §1
[3] = test system: HCT-116; test: Cytotoxicity against human HCT116 cells; how it was run: as §1
[4] = test system: UACC-62; test: Cytotoxicity against human UACC62 cells; how it was run: as §1
[5] = test system: OVCAR-3; test: Cytotoxicity against human OVCAR-3 cells
[6] = test system: SN12C; test: Cytotoxicity against human SN12C cells; how it was run: as §1
[7] = test system: DU-145; test: Cytotoxicity against human DU145 cells; how it was run: as §1
[8] = test system: MDA-MB-435; test: Cytotoxicity against human MDA-MB-435 cells

Compound `[N-]=[N+]=NCCCn1c2c(c3ccc([N+](=O)[O-])cc3c1=O)C(=O)c1ccccc1-2` has a GI50 [1] of 79400 nM.
With `O=C1c2ccccc2-c2c1c1ccccc1c(=O)n2CCCn1ccnc1` the GI50 [2] was 2690 nM, the GI50 [3] was 1410 nM and the GI50 [4] was 790 nM. For the same compound, the GI50 [5] was 1660 nM, the GI50 [6] was 1660 nM and the GI50 [7] was 1410 nM.
With `NCCCn1c2c(c3ccccc3c1=O)C(=O)c1ccccc1-2` the GI50 [3] was 180 nM, the GI50 [1] was 250 nM and the GI50 [4] was 260 nM. For the same compound, the GI50 [5] was 1380 nM, the GI50 [6] was 160 nM and the GI50 [7] was 220 nM. For the same compound, the GI50 [8] was 780 nM.
With `O=C1c2ccccc2-c2c1c1ccccc1c(=O)n2CCCN1CCOCC1` the GI50 [2] was 3720 nM, the GI50 [1] was 3470 nM and the GI50 [4] was 5370 nM. The GI50 [5] was 16600 nM, the GI50 [6] was 21400 nM and the GI50 [7] was 7240 nM. For the same compound, the GI50 [8] was > 100000 nM.
Work on `O=C1c2ccccc2-c2c1c1ccc([N+](=O)[O-])cc1c(=O)n2CCCN1CCOCC1` yielded a GI50 [2] of 21 nM, a GI50 [3] of 38 nM and a GI50 [1] of 95 nM. The GI50 [4] was 380 nM, the GI50 [6] was 309 nM and the GI50 [7] was 85 nM. It also gave a GI50 [8] of 1230 nM.
`COc1ccc2c(c1)C(=O)c1c-2n(CCCN2CCOCC2)c(=O)c2ccccc12` gave a GI50 [2] of 1410 nM, a GI50 [3] of 1260 nM and a GI50 [1] of 1950 nM. The GI50 [4] was 1580 nM, the GI50 [5] was 2690 nM and the GI50 [6] was 4070 nM. The GI50 [7] was 2290 nM and the GI50 [8] was 4680 nM.
For `COc1ccc2c(c1)C(=O)c1c-2n(CCCNCCO)c(=O)c2cc([N+](=O)[O-])ccc12`, the GI50 [2] was < 10 nM, the GI50 [1] was < 10 nM and the GI50 [4] was < 10 nM. For the same compound, the GI50 [5] was < 10 nM, the GI50 [6] was 12 nM and the GI50 [7] was < 10 nM. For the same compound, the GI50 [8] was < 10 nM.
`COc1ccc2c(c1)C(=O)c1c-2n(CCCNCCO)c(=O)c2ccccc12` gave a GI50 [2] of 26 nM, a GI50 [3] of 44 nM and a GI50 [1] of 112 nM. The GI50 [4] was 550 nM, the GI50 [5] was 417 nM and the GI50 [6] was 158 nM. It also gave a GI50 [7] of 55 nM and a GI50 [8] of 389 nM.
In the case of `COc1ccc2c(c1)C(=O)c1c-2n(CCCN(C)C)c(=O)c2cc([N+](=O)[O-])ccc12`, the GI50 [2] was < 10 nM, the GI50 [3] was < 10 nM and the GI50 [1] was < 10 nM. For the same compound, the GI50 [4] was < 10 nM, the GI50 [5] was 28 nM and the GI50 [6] was < 10 nM. The GI50 [7] was < 10 nM and the GI50 [8] was < 10 nM.
In the case of `COc1ccc2c(c1)C(=O)c1c-2n(CCCI)c(=O)c2cc([N+](=O)[O-])ccc12`, the GI50 [3] was 46 nM, the GI50 [1] was 58 nM and the GI50 [4] was 148 nM. The GI50 [5] was 3020 nM, the GI50 [6] was 309 nM and the GI50 [7] was 34 nM. The GI50 [8] was 1480 nM.
`NCCCn1c2c(c3ccc([N+](=O)[O-])cc3c1=O)C(=O)c1ccccc1-2` showed a GI50 [1] of 302 nM.
Compound `COc1ccc2c(c1)C(=O)c1c-2n(CCCN=[N+]=[N-])c(=O)c2ccccc12` has a GI50 [2] of 33900 nM, a GI50 [3] of 26900 nM and a GI50 [1] of 44700 nM. The GI50 [4] was 75900 nM, the GI50 [5] was 52500 nM and the GI50 [6] was > 100000 nM. It also gave a GI50 [7] of 61700 nM and a GI50 [8] of 64600 nM.
For `COc1ccc2c(c1)C(=O)c1c-2n(CCCN)c(=O)c2ccccc12`, the GI50 [2] was < 10 nM, the GI50 [3] was < 10 nM and the GI50 [1] was 38 nM. For the same compound, the GI50 [5] was 28 nM, the GI50 [6] was < 10 nM and the GI50 [7] was 14 nM. For the same compound, the GI50 [8] was 59 nM.
`COc1ccc2c(c1)C(=O)c1c-2n(CCCN(C)C)c(=O)c2ccccc12` gave a GI50 [2] of 78 nM, a GI50 [3] of 102 nM and a GI50 [1] of 240 nM. For the same compound, the GI50 [4] was 1000 nM, the GI50 [5] was 427 nM and the GI50 [6] was 245 nM. It also gave a GI50 [7] of 257 nM and a GI50 [8] of 617 nM.
Work on `COc1ccc2c(c1)C(=O)c1c-2n(CCCn2ccnc2)c(=O)c2ccccc12` yielded a GI50 [2] of 56 nM, a GI50 [3] of 110 nM and a GI50 [1] of 178 nM. For the same compound, the GI50 [4] was 71 nM, the GI50 [5] was 1660 nM and the GI50 [6] was 676 nM. For the same compound, the GI50 [7] was 204 nM and the GI50 [8] was 646 nM.
`[N-]=[N+]=NCCCn1c2c(c3ccccc3c1=O)C(=O)c1ccccc1-2` showed a GI50 [7] of 29500 nM.
In the case of `O=C1c2ccccc2-c2c1c1ccc([N+](=O)[O-])cc1c(=O)n2CCCBr`, the GI50 [3] was 3470 nM and the GI50 [1] was > 100000 nM.
`COc1ccc2c(c1)C(=O)c1c-2n(CCCN2CCOCC2)c(=O)c2cc([N+](=O)[O-])ccc12` was tested, and the GI50 [2] was < 10 nM, the GI50 [3] was < 10 nM and the GI50 [4] was < 10 nM. The GI50 [5] was < 10 nM, the GI50 [6] was < 10 nM and the GI50 [8] was < 10 nM.
`O=C1c2ccccc2-c2c1c1ccc([N+](=O)[O-])cc1c(=O)n2CCCNCCO` was tested, and the GI50 [2] was 31 nM, the GI50 [3] was 27 nM and the GI50 [1] was > 100000 nM. For the same compound, the GI50 [4] was 200 nM, the GI50 [5] was 1350 nM and the GI50 [6] was 229 nM. The GI50 [7] was > 100000 nM and the GI50 [8] was 1070 nM.
In the case of `COc1ccc2c(c1)C(=O)c1c-2n(CCCn2ccnc2)c(=O)c2cc([N+](=O)[O-])ccc12`, the GI50 [2] was < 10 nM, the GI50 [3] was < 10 nM and the GI50 [1] was < 10 nM. The GI50 [4] was < 10 nM, the GI50 [5] was 20 nM and the GI50 [6] was < 10 nM. The GI50 [7] was < 10 nM and the GI50 [8] was < 10 nM.
`O=C1c2ccccc2-c2c1c1ccccc1c(=O)n2CCCNCCO` showed a GI50 [2] of 195 nM, a GI50 [1] of 550 nM and a GI50 [4] of 178 nM. It also gave a GI50 [5] of 550 nM, a GI50 [6] of 269 nM and a GI50 [7] of 174 nM. The GI50 [8] was 490 nM.
For `COc1ccc2c(c1)C(=O)c1c-2n(CCCN)c(=O)c2cc([N+](=O)[O-])ccc12`, the GI50 [3] was < 10 nM.
`COc1cc2c3c(n(C)c(=O)c2cc1OC)-c1cc2c(cc1C3=O)OCO2` gave a GI50 [2] of 1300 nM, a GI50 [3] of 35000 nM and a GI50 [4] of 4200 nM. The GI50 [6] was 68000 nM, the GI50 [7] was 37000 nM and the GI50 [8] was 96000 nM.

From ChEMBL document CHEMBL1148768, “Nitrated indenoisoquinolines as topoisomerase I inhibitors: a systematic study and optimization” (2007)
